# Screening data as filed in PubChem BioAssay.
# Hits are enriched below; roughly 8.2% of the tested compounds scored in any of these assays.
# M1 antagonist: antagonists of rat M1 muscarinic receptor. P08482. CHO-M1 cells, Fluo-4 calcium, ACh EC80 antagonist mode; hits give low values. B-score at 10 µM. actives 3.4% (n = 64,000). AID 628;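 active means calcium fluorescence response, raw or row-and-column corrected B-score, differing from the plate sample mean either way at a set confidence level, mostly lower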
# RORa activator: RORA (human) activation; CHO-K1 Gal4-RORA LBD luciferase reporter, luminescence; percent increase over mock-subtracted basal signal; actives 1.5% (n = 65,000); activation, % at 10 µM; AID 560; P35398;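 active means activation above the mean of all tested compounds plus 3 SD, cut at about 49% in these data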;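 further: 0% = DMSO-treated RORA cells and 100% = added signal equal to DMSO minus mock-transfected cells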
# M1 agonist: activates the M1 muscarinic receptor | actives 3% (n = 64,000) | CHO-M1 cells, Fluo-4 calcium fluorescence, agonist mode; hits give high values | AID 626 | B-score at 10 µM;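 active means fluorescence rise, raw or as B-score row- and column-corrected plate score, outside the 99.7% band of its plate's samples, either direction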
# SF-1 act: activators of human nuclear receptor SF-1; Q13285; CHO-K1 Gal4-SF-1 LBD luciferase reporter; % increase over DMSO SF-1-specific signal; activation, % at 10 µM; actives 1.9% (n = 65,000); AID 522;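 active means activation above the mean activation of all tested compounds plus 3 SD, cut at about 50% in these data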
#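 Compound – one dose, 10 µM compound, 1% DMSO · Test system – transient Gal4-SF-1 LBD reporter, CHO-K1 · Input – 4,000 cells in each well · Read-out basis – percent activation relative to DMSO median and mock-transfected background · Replicates – single measurement per compound · Technique – steady-glow luciferase luminescence, read after 15 min reagent incubation · Timing – 20 h compound treatment, 37 °C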
# HePTP inh: inhibitors of human HePTP phosphatase. inhibition, % at 20 µM. recombinant HePTP phosphatase activity, OD absorbance. actives 0.64% (n = 110,000). AID 521. P35236; in the data active means inhibition above about 50%;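 further: plate controls were vehicle for no effect and reference inhibitor for full effect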
# D1 mod: allosteric modulators of human D1 dopamine receptor; actives 5.9% (n = 58,000); HEK293 D1, CRE-luciferase, dopamine EC30 potentiation; actives deviate in either direction; P21728; B-score at 10 µM;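 active means luminescence count or its row- and column-corrected plate score outside the 99.7% band of the plate's sample wells, on either side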
# Target sequence (P21728 whole entry, looked up): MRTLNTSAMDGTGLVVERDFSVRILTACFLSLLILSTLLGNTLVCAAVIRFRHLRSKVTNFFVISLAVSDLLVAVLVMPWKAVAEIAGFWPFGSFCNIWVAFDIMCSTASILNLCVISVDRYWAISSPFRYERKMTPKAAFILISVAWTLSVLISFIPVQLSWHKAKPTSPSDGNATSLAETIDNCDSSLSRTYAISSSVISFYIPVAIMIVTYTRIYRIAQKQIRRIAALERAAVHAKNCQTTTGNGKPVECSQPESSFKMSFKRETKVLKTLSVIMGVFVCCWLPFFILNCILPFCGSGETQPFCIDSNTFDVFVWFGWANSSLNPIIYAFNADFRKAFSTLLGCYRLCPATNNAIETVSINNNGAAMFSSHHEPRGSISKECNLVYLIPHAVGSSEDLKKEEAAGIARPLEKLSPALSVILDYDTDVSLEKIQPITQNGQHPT
# D1 PAM confirm: D1 receptor (human) allosteric modulation, confirmed. shares compounds with D1 mod. HEK293 D1 CRE-luciferase, dopamine EC30 potentiation; hits give high values. luminescence at 10 µM. actives 88% (n = 2,200). AID 642;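 active means luminescence in either of two replicates above the same-plate mean plus 3 SD of the low-dose dopamine control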
# D1 no dopamine: secondary test of D1 modulators: activity without dopamine; shares compounds with D1 mod; AID 646; actives 0.8% (n = 1,900); HEK293 D1 CRE-luciferase, luminescence, no dopamine; hits give high values; luminescence at 10 µM; in the data active means luminescence above about 3900
# Isoprot counter: isoproterenol response counter-screen activity for D1 modulators; HEK293 D1 CRE-luciferase, isoproterenol EC30 counter-screen; actives 63% (n = 2,200); shares compounds with D1 mod; AID 647; calls only at 10 µM;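 active means luminescence in either replicate above plate mean of wells with a partly effective reference agonist dose plus 3 SD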;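 further: isoproterenol raises cAMP through native beta-adrenoceptor Gs so signal bypasses D1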
# * hit, by the source's call; i = inactive; nt = not tested or not shown; + = active, no number.
SMILES,M1 antagonist,RORa activator,M1 agonist,SF-1 act,HePTP inh,D1 mod,D1 PAM confirm,D1 no dopamine,Isoprot counter
COc1ccc(C(=O)NC(c2ccccc2)c2ccccc2)cc1OC,nt,nt,nt,nt,6,nt,nt,nt,nt
CCOC(=O)c1c(C)nc2sccn12,0,-17,-0.32,4,1,2.6*,12992*,1936,i
O=C(CSc1nc2ccccc2[nH]1)Nc1cc(C(F)(F)F)ccc1N1CCOCC1,0.22,-2,0,-1,3,4*,7804*,nt,i
COC(=O)CCC(=O)Nc1cccc(C(N)=O)c1,nt,nt,nt,nt,9,nt,nt,nt,nt
COc1ccc(OC)c(/C=N/NC(=O)c2ccc[n+](Cc3ccccc3)c2)c1,nt,nt,nt,nt,-3,nt,nt,nt,nt
CCOC(=O)c1c(NC(=O)Cc2cccs2)sc(C(=O)N2CCCCC2)c1C,0.028,-7,-0.21,7,8,12*,17816*,1812,+
CCOc1ccc(S(=O)(=O)NCc2ccc(F)cc2)c2cccnc12,0.44,-4,0.23,-17,4,10*,10944*,nt,+
CCCOC(=O)c1ccc(NC(=O)C(c2ccccc2)c2ccccc2)cc1,nt,nt,nt,nt,9,nt,nt,nt,nt
O=[N+]([O-])c1cccc2c1NC(c1ccc(F)cc1)C1CC=CC21 (stereo not drawn),nt,nt,nt,nt,7,nt,nt,nt,nt
CN(C)CCNc1ccc(Cl)cc1[N+](=O)[O-],nt,nt,nt,nt,3,nt,nt,nt,nt
O=C(COc1ccccc1[N+](=O)[O-])Nc1ccc(-c2nc3ccccc3o2)cc1,nt,nt,nt,nt,13,nt,nt,nt,nt
CCCNC(=O)c1cc(-c2ccco2)on1,-0.45,36,-0.033,34,10,-1,nt,nt,nt
Cc1sc2nc(CN3CCN(S(=O)(=O)c4cccc5nonc45)CC3)[nH]c(=O)c2c1C,-0.0032,-2,-0.29,14,10,3.6*,8576*,1552,i
CCOc1ccc(NCc2nnc(SCC(=O)Nc3cc(C)on3)n2-c2ccc(OC)cc2)cc1,-0.039,-15,0.06,-14,8,-0.025,nt,nt,nt
O=C(/C=C/c1ccc(Cl)cc1Cl)Nc1c(F)c(F)c(F)c(F)c1F,nt,nt,nt,nt,8,nt,nt,nt,nt
COC(=O)n1c(SC)nc2ccccc21,-1.3,-16,0.1,-4,10,5.6*,11396*,1220,+
CC(Sc1nc(N2CCOCC2)c2c(c1C#N)CC(C)(C)OC2)C(=O)Nc1ccccc1 (stereo not drawn),0.042,31,0.074,48,3,5.2*,9724*,1700,+
COc1ccc(/C=N/n2cnnc2SCCO)cc1OC,0.01,-8,-0.051,-1,7,2.6*,14424*,1384,+
CCn1ccc(C(=O)Nc2ccc(N(C)C(C)=O)cc2)n1,-0.17,13,0.36,38,1,2.4*,5156,1532,i
NC(=O)c1nc(C2CCCCC2)nc2c1[nH]c(=O)n2-c1ccc(F)cc1,0.9,8,-0.67,-8,-4,1.5,nt,nt,nt
COc1ccc(-c2nnc(SCC(=O)N3CCCc4ccccc43)o2)cc1OC,0.98,-10,-0.28,-14,nt,16*,19988*,1836,+
O=[N+]([O-])c1ccc(N[C@@H]2OC[C@@H](O)[C@H](O)[C@@H]2O)cc1,nt,nt,nt,nt,-8,nt,nt,nt,nt
N#Cc1cc2c(nc1SCc1cccnc1)CCCCC2,-1.5,12,0.97,9,2,10*,23880*,1748,+
COc1ccccc1N1CCN(C(=O)C2CC=CCC2C(=O)O)CC1 (stereo not drawn),0.89,18,0.18,-15,7,-2,nt,nt,nt
c1ccc2c(c1)OCC(c1csc3ncnc(N4CCOCC4)c13)O2 (stereo not drawn),-0.18,-15,0.066,-3,nt,3.8*,5072,1584,+
SMILES,M1 antagonist,RORa activator,M1 agonist,SF-1 act,HePTP inh,D1 mod,D1 PAM confirm,D1 no dopamine,Isoprot counter
Cc1cccc(NC(=O)c2ccc(C(=O)Nc3cccc(C)n3)cc2)n1,nt,nt,nt,nt,-9,nt,nt,nt,nt
Cc1ccc(CCNC(=O)C2CCCN(S(=O)(=O)c3c(C)noc3C)C2)cc1 (stereo not drawn),0.9,-9,-0.22,2,-6,0.76,nt,nt,nt
Nc1nc2n(n1)C(c1cccc(Cl)c1)CC(c1ccc(F)cc1)N2 (stereo not drawn),-0.24,nt,-0.31,nt,-3,13*,13312*,nt,+
COC(=O)c1c(NC(=O)Cc2ccccc2)sc(C)c1C,nt,nt,nt,nt,7,nt,nt,nt,nt
CCNc1sc(C(=O)c2cccs2)c(N)c1C#N,0.55,-8,0.83,-5,6,18*,22348*,1796,+
CCCn1c(SCC(=O)Nc2ccccc2C(=O)OC)nc2c1c(=O)n(C)c(=O)n2C,-0.79,-11,-0.056,-1,12,8.5*,12220*,1740,+
CCSc1nc2ccccc2n1Cc1nc(N)nc(N(C)C)n1,0.41,-17,-0.9,-5,10,5.2*,10584*,nt,+
CC(C)CCn1c(N2CCOCC2)nc2c1c(=O)n(CC(N)=O)c(=O)n2C,0.25,9,0.32,-16,-4,-0.6,nt,nt,nt
N#CCSc1nc2c(cc1C#N)CCCC2,-1.6,-5,-0.023,-1,10,1.3,nt,nt,nt
CCCOc1ccc(N2C(=O)CC(NCCCN3CCC(C(N)=O)CC3)C2=O)cc1 (stereo not drawn),-0.11,2,0.0045,5,4,-0.46,nt,nt,nt
COc1ccc(CCN(Cc2cc3cc(C)ccc3[nH]c2=O)C(=O)N2CCCC2)cc1OC,0.5,10,1,13,2,9.1*,13088*,1584,+
Nc1nc2n(n1)C(c1cccs1)CC(c1ccccc1)N2 (stereo not drawn),0.34,13,-0.77,-5,-1,14*,13800*,nt,+
COc1ccc(C(=O)CSc2cc(C)nc3nc(C)nn23)cc1OC,-0.051,-15,-1.2,-20,5,5.1*,9832*,nt,+
O=C1/C(=C\c2ccc(-c3cccc([N+](=O)[O-])c3)o2)SC(=S)N1C1CCS(=O)(=O)C1 (stereo not drawn),nt,nt,nt,nt,-5,nt,nt,nt,nt
CCCn1c(=O)c2ccccc2n2c(SCCOc3ccccc3)nnc12,0.58,-16,0.6,-7,3,4.7*,10356*,nt,i
O=C(CCSc1nnc2scc(-c3ccccc3)n12)NCc1ccc2c(c1)OCO2,-0.62,3,2.5,8,-1,7.3*,11856*,1504,+
CCOC(=O)COn1c(=O)c(-c2ccco2)[n+]([O-])c2ccccc21,0.016,-9,0.6,-16,9,nt,nt,nt,nt
COC(=O)CSC1=C(C#N)C(c2sccc2C)CC(=O)N1 (stereo not drawn),-0.36,-10,-0.45,-2,nt,-0.62,nt,nt,nt
Oc1ccccc1-c1cc(C(F)(F)C(F)F)nc(-c2ccccc2)n1,0.69,17,-0.8,-4,6,3,nt,nt,nt
O=C(CSc1nc2cc(Cl)ccc2o1)N1CCOCC1,-0.0053,12,-0.22,12,-14,0.39,nt,nt,nt
